High-throughput results (PubChem)
TAAR1 agonist: human TAAR1 agonists, primary screen, Fluo-8 calcium fluorescence, CHO RD-HGA16 cells; Trace amine-associated receptor 1 (Homo sapiens), Q96RJ0; vehicle wells 0%, saturating PEA agonist 100%; activation, % at 3 µM; 360,000 compounds, 0.99% hits;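 active = activation above the mean activation of all test compounds in the run plus 3 SD, cut at about 38% in these data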
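Test system: RD-HGA16 (CHO) cells co-expressing Gα16 and hTAAR1; dosing: one-point dosing at 3 µM (nominal); timing: 17-24 h seeding, 75 min 37 °C dye, 30 min RT; signal: kinetic Fluo-8 calcium fluorescence; read-out basis: % activation relative to PEA EC100 response; controls: DMSO and PEA EC100; replicates: n 1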
GPR7 antagonist: GPR7 receptor antagonists, primary screen, cell-based, fluorescence, single concentration. 290,000 compounds, 1.1% hits. AID 1861, 2009. Neuropeptides B/W receptor type 1 (Homo sapiens), P48145. inhibition, % at 4.4 µM. GPR7-expressing cells, fluorescence antagonist assay; in the data active = inhibition above about 16%, passing the limit was not always enough;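 note: cells stimulated with the agonist NPW; 0% = agonist with vehicle and 100% = vehicle without agonist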
OX1R antag-1: antagonists of human orexin 1 receptor (OX1R); Orexin/Hypocretin receptor type 1 (Homo sapiens), O43613; inhibition, % at 6.6 µM; OX1R-expressing cells, FRET antagonist read-out; 330,000 compounds, 1.8% hits; in the data active = inhibition mostly above about 38%, no sharp cut-off; inactive = mostly below about 40%;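 note: 0% = agonist challenge alone and 100% = reference antagonist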
Target sequence (O43613 whole entry, looked up): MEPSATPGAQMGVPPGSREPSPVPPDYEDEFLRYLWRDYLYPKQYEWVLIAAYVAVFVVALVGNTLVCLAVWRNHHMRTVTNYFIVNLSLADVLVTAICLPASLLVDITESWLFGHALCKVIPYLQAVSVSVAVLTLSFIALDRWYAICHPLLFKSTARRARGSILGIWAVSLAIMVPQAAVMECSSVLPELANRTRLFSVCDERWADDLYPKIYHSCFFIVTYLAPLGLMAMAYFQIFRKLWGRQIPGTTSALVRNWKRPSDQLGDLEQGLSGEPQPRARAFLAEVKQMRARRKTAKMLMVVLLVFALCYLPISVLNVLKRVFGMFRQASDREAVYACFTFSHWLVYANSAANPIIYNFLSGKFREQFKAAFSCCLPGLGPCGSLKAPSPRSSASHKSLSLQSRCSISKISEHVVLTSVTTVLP
OX1R antag-2: OX1R (HCRTR1) antagonists, primary screen, fluorescence, CHO/OX1R cells, Fluo-8 calcium, orexin A | inhibition, % at 5 µM | 330,000 compounds, 0.43% hits | Fluo-8 calcium fluorescence;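 active = inhibition above its plate's threshold, mean inhibition of all tested compounds on the plate plus 3 SD, cut at about 37% in these data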;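 note: 0% = orexin A challenge wells and 100% = SB-334867-A antagonist wells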
CHO parental Ca: ATP-evoked calcium signal inhibitors, parental CHO, primary screen, counter-screen for OX1R antagonist project, cell-based, fluorescence, Fluo-8 calcium dye; parental CHO-K1, ATP-induced calcium, Fluo-8 fluorescence; inhibition, % at 5.6 µM; 330,000 compounds, 0.63% hits;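 active = inhibition above that plate's mean sample inhibition plus 3 SD, cut at about 26% in these data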;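 note: 0% = ATP-challenged DMSO wells and 100% = DMSO wells without ATP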
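test system = CHO parental line | reagent = ATP stimulus | measured by = intracellular calcium via Fluo-8 no-wash fluorescent dye | control set = ATP and no-ATP DMSO wells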
TAAR1 antag: human TAAR1 antagonists, primary screen, Fluo-8 calcium fluorescence, CHO RD-HGA16 cells | inhibition, % at 3 µM | Trace amine-associated receptor 1 (Homo sapiens), Q96RJ0 | 360,000 compounds, 1.5% hits | antagonist;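 active = inhibition above a per-plate cutoff, the mean inhibition of test compounds on that plate plus 3 SD, cut at about 49% in these data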;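 note: 0% = DMSO plus EC80 beta-PEA response and 100% = DMSO alone without agonist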
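Test system: RD-HGA16 CHO cells with stable hTAAR1 and Gα16 / Probe or stimulus: EC80 β-phenethylamine stimulus / Times: seeding 17-24 h prior, 75-min 37 °C, 30-min RT dye loading / Detection: Fluo-8 calcium-sensitive fluorescence / Read-out basis: % inhibition scaled between DMSO and EC80 PEA controls / Repeats: singlicate, one well per test compound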
TAAR1 nonsel count: nonselective antagonists in TAAR1 counter-screen cells, counter-screen for hTAAR1 antagonist project, cell-based, fluorescence, calcium; shares compounds with TAAR1 antag; counterscreen cell line, antagonist mode; inhibition, % at 3 µM; 2,400 compounds, 77% hits; AID 651780, 2012; in the data active = inhibition above about 22%;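 note: CHO-Ga16 host cells stimulated with ATP at an EC80 level; 0% = agonist EC80 plus vehicle and 100% = vehicle without agonist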
TAAR1 ant conf: human TAAR1 antagonists, retest of hits, confirmation, cell-based, fluorescence. 2,400 compounds, 40% hits. TAAR1-expressing cells, fluorescence antagonist read-out. shares compounds with TAAR1 antag. inhibition, % at 3 µM; in the data active = inhibition above about 49%;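 note: CHO-Ga16 host cells challenged with agonist PEA near its EC80; 0% = agonist at EC80 plus vehicle and 100% = vehicle with no agonist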
Ga16 ag counter: calcium activation in Ga16-expressing cells, counter-screen for TAAR1 antagonist project, cell-based, fluorescence. activation, % at 3 µM. shares compounds with TAAR1 antag. AID 651953, 2012. agonist counterscreen. 2,400 compounds, 18% hits; in the data active = activation above about 12%;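 note: 0% = vehicle wells and 100% = saturating stimulus response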
TAAR1 ag count: TAAR1 activation by candidate antagonists – cell-based, fluorescence, counter-screen for TAAR1 antagonist project. 2,400 compounds, 2% hits. hTAAR1 cell line, agonist mode. AID 651955, 2012. shares compounds with TAAR1 antag. activation, % at 3 µM; in the data active = activation above about 37%;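 note: CHO cells stably expressing TAAR1 with calcium dye readout; 0% = DMSO vehicle and 100% = full agonist response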
The depositor's hits bear a star; . = not tested or not shown. A selection: hits, their analogues and other compounds. The true share with any hit is near 4.5%.

SMILES | TAAR1 agonist | GPR7 antagonist | OX1R antag-1 | OX1R antag-2 | CHO parental Ca | TAAR1 antag | TAAR1 nonsel count | TAAR1 ant conf | Ga16 ag counter | TAAR1 ag count
O=C(O)c1cc(NS(=O)(=O)c2ccc(F)cc2)cc(NS(=O)(=O)c2ccc(F)cc2)c1 | 23.1 | . | 1.3 | -23.8 | -12.4 | 4.1 | . | . | . | .
CCOC(=O)C1(C)CCCN(C(=O)c2cccs2)C1 (stereo not drawn) | 2.1 | . | . | . | . | -19.7 | . | . | . | .
COc1ccc(-c2coc3c(C(=O)Nc4cccc(C(C)=O)c4)cccc23)c(C)c1 | 0.7 | . | . | . | . | 57.2* | 30.9* | 30.8 | 0.9 | -1.4
CC(=O)c1ccc(NC(=O)c2ccc(CSc3ccccc3)o2)cc1 | 3.9 | 4.0 | 41.8 | -15.9 | -6.8 | 95.4* | 28.1* | 79.7* | 4.9 | -1.5
COc1ccc(CNC(=O)COc2cc3c(c4oc(=O)cc(C)c24)CCC(C)(C)O3)cc1 | -0.8 | 16.4 | 26.0 | -27.1 | 20.8 | 61.6* | 29.2* | 45.1 | 6.4 | 5.8
CC(C)c1ccc(NC(=O)N(CCc2nc3ccccc3[nH]2)C2CCCC2)cc1 | 4.4 | 7.5 | 16.6 | -33.3 | -17.6 | 54.1* | 29.9* | 38.3 | 5.4 | 6.3
CC(=O)c1ccc(N2CCN(C(=O)CCCc3nc4ccccc4s3)CC2)cc1 | 14.5 | -6.6 | 17.9 | -15.7 | -10.8 | 60.4* | 33.6* | 45.5 | 11.4 | 6.2
CN1CCN(C(c2cccc(C(F)(F)F)c2)c2nnnn2Cc2ccccc2)CC1 (stereo not drawn) | 3.7 | 13.3 | 2.7 | -13.8 | -15.3 | -19.8 | . | . | . | .
Cc1ccc2sc(N(CCCN(C)C)C(=O)c3nc4ccccc4s3)nc2c1C | 15.3 | 1.6 | 14.1 | -18.5 | -7.3 | -13.7 | . | . | . | .
CC1CC(C)CN(C(=O)/C=C/c2ccc([N+](=O)[O-])s2)C1 (stereo not drawn) | -0.8 | -10.2 | . | . | . | 20.0 | . | . | . | .
Cc1cc(C)nc(/N=C(\N)Nc2ccc(C(C)C)cc2)n1 | 23.5 | 2.6 | 1.4 | -0.5 | -3.3 | 9.6 | . | . | . | .
Cc1ccc(CSc2nnc(SCC(=O)N/N=C/c3c[nH]c4ccccc34)s2)cc1 | 9.5 | -13.7 | . | . | . | 78.9* | 28.1* | 43.3 | 2.6 | 2.7
COc1ccc(C(=O)COC(=O)C(CCCCN2C(=O)C3C4C=CC(C4)C3C2=O)N2C(=O)C3C4C=CC(C4)C3C2=O)cc1 (stereo not drawn) | 21.2 | 5.4 | 15.1 | -10.5 | -5.7 | 58.8* | 33.0* | 50.6* | 9.4 | 9.1
COc1ccc(NC(=O)C2=Cc3ccccc3OC2)cc1 | 4.3 | 0.6 | 24.2 | -17.0 | -16.9 | 5.8 | . | . | . | .
COC(=O)[C@]12C[C@H](CC(=O)N3CCCC3)C(=O)N(Cc3ccccc3)C1=C[C@H](C(C)C)O[C@@H]2C1CC1 | 0.3 | . | . | . | . | -20.3 | . | . | . | .
COc1ccc(C(=O)N/N=C/c2ccc3cccc(OCc4ccccc4)c3n2)cc1 | 13.0 | -7.2 | 76.4* | -23.9 | -34.8 | 60.4* | 27.0* | 53.4* | 6.4 | 5.1
O=C(Cc1ccc(F)cc1)Nc1nc(-c2ccc(F)c(F)c2)cs1 | 9.6 | 8.7 | . | . | . | 73.6* | 34.2* | 44.8 | 6.7 | 4.0
